# RGS4 inh – RGS4 inhibitors, primary screen, cell-based, HEK293 M3R inducible RGS4, calcium flux. Fluo-4 calcium flux; stronger effect = higher value; triggered by carbachol at its EC20. B-score at 10 µM. 310,000 compounds, 0.45% hits. AID 463165, 2010;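 active = B-score, a plate-corrected calcium signal, over three deviations above library mean, with baseline fluorescence within five deviations of library mean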;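 also: RGS4 expression induced by doxycycline in cells with stable M3 receptor; B-score is computed from the integrated fluorescence ratio over baseline after carbachol; higher B-score means a larger calcium signal and so more RGS4 inhibition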
# Target sequence (P49798 whole entry, looked up): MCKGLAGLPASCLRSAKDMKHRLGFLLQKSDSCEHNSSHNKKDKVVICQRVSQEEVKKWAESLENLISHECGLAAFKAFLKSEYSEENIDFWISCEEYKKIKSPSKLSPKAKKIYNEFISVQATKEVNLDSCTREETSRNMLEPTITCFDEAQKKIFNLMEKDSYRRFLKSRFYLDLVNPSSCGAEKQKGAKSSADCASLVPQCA
# MrgX1 PAM – positive allosteric modulators of MrgX1, primary screen, HEK293 cells, Fluo-4 calcium flux | AID 588675, 2011 | B-score at 10 µM | FDSS; stronger effect = higher value | 310,000 compounds, 0.63% hits | Mas-related G-protein coupled receptor member X1 (Homo sapiens), Q96LB2;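 active = plate-corrected calcium response at least 3 library SD above typical, normal starting fluorescence, not activating the receptor alone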;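 also: compound read alongside a low EC10 to EC30 dose of BAM8-22 agonist; peak minus trough fluorescence over baseline measured at the second addition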
# Target sequence (Q96LB2 whole entry, looked up): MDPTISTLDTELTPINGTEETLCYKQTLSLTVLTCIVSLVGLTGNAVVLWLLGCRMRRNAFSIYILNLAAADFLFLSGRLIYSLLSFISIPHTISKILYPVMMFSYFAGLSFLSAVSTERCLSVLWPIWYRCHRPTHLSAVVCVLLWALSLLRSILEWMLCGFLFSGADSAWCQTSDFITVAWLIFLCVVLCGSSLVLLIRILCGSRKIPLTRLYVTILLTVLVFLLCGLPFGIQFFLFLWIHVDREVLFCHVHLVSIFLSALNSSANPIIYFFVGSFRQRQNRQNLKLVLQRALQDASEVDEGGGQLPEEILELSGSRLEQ
# MrgX1 ag – agonists of human MrgX1 receptor, primary screen, HEK293 cells, Fluo-4 calcium flux. Mas-related G-protein coupled receptor member X1 (Homo sapiens), Q96LB2. Fluo-4 calcium fluorescence, agonist mode; stronger effect = higher value. B-score at 10 µM. 310,000 compounds, 0.44% hits. AID 588627, 2011;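 active = calcium response B-score plate-corrected fluorescence ratio at least 3 library SD, with starting fluorescence B-score inside 5 SD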
#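 Material – MrgX1-expressing HEK293 cells · Input – 15,000 cells seeded per well · Dosing – compound as first of three additions · Times – overnight seeding, then 1 h dark dye loading · Measured by – kinetic Fluo-4 NW fluorescence of intracellular calcium · Read-out – B-scored fluorescence response ratio · Benchmarks – positive and negative control wells on each plate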
# RGS4 pot – RGS4 potentiators or activators, primary screen, cell-based, HEK293 M3R inducible RGS4, calcium flux; 310,000 compounds, 0.92% hits; carbachol calcium flux Fluo4; stronger effect = lower value; AID 463111, 2010; B-score at 10 µM;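 active = B-score of the integrated calcium signal more than 4 SD below the library mean, with starting fluorescence not abnormally high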;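 also: negative B-score means reduced calcium response which marks RGS4 activation or potentiation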
#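 Also added: carbachol at ECmax as muscarinic agonist stimulus; Assay system: HEK293 cells with stable M3R and inducible RGS4; Timing: overnight RGS4 induction, 30 min dye load 37 °C, 20 min compound RT; Measured by: Fluo4-AM (2 µM) calcium-flux fluorescence, kinetic read.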
# MrgX1 antagonist – antagonists of human MrgX1 receptor, primary screen, HEK293 cells, Fluo-4 calcium flux; BAM8-22 antagonism; stronger effect = lower value; 310,000 compounds, 1.3% hits; Mas-related G-protein coupled receptor member X1 (Homo sapiens), Q96LB2; AID 588676, 2011; B-score at 10 µM;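 active = calcium-response B-score plate-corrected more than 3 library SD below zero, starting fluorescence within 5 deviations, no agonist response on first addition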;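 also: peak minus trough fluorescence over baseline after final BAM8-22 challenge near maximal dose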
# * marks the source's active call; other numbers are inactive results; i = inactive; nt = not tested or not shown. In the library only some 3.5% were active in any assay of this set; here they are far more common.
SMILES,RGS4 inh,MrgX1 PAM,MrgX1 ag,RGS4 pot,MrgX1 antagonist
CC(C)(C)C(=O)/C(=C/c1ccc(Cl)cc1)n1cncn1,i,i,i,i,i
C=CC[N+]1(CC#Cc2ccccc2)CCCC1,i,i,i,i,i
O=C(NCc1ccccn1)C1CCCN(Cc2cnn(-c3ccccc3)c2-n2cccc2)C1 (configuration not stated),i,i,i,-7.26*,i
CC(=O)O[C@H]1CC[C@]2(C)[C@H]3CC=C4[C@@H]5[C@@H](C)[C@H](C)CC[C@]5(C(=O)O)CC[C@@]4(C)[C@]3(C)CC[C@H]2C1(C)C,13.7*,i,i,i,i
CCO[C@@H]1OC(C(=O)NCc2ccccc2)=C[C@H](c2coc3ccccc3c2=O)[C@H]1CCCO,i,i,i,i,-5.87*
CSc1nnc(NC(=O)c2cc(=O)c3cc(C)cc(C)c3o2)s1,i,10.5*,i,i,i
CC(C)COc1cccc(-c2cc(C(=O)N/N=C/c3ccncc3)c3ccccc3n2)c1,i,i,i,-7.42*,i
CCOC(=O)c1ccc(NC(=S)NNC(=O)COC)cc1,i,i,i,i,-7.88*
CCNC(=S)N/N=C(\C)c1ccc(Cl)s1,i,i,i,-7.13*,i
CSc1ccc(/C=C2\C(=N)N3N=C(CC(=O)N4CCOCC4)SC3=NC2=O)cc1,i,11.1*,i,i,i
CCC1=C(OC(=O)N(CC)CC)N2C(=O)OC(=NCC3CC3)[C@]2(Cc2ccccc2)[C@H]2C1=CC[C@H]1C(=O)NC(=O)[C@H]12,i,i,i,i,-8.1*
Cn1ccc(NC(=O)Nc2cccc([N+](=O)[O-])c2)n1,i,i,i,i,i
CC(=O)Oc1c(Cl)cc(Cl)cc1/C=C/c1ccc2ccccc2n1,i,i,i,i,-8.32*
CCOc1ccc(NC(=O)Nc2nc3ccc(S(C)(=O)=O)cc3s2)cc1,i,i,i,i,i
Cc1nc(S/C(=C/c2ccc(-c3cc(Cl)ccc3C)o2)C(=O)O)n[nH]1,i,i,i,i,-4.98*
O=C(CN(Cc1ccccc1)S(=O)(=O)c1ccc(F)cc1)NCc1cccnc1,i,i,i,i,i
COc1ccc(N(C(=O)c2cccnc2)S(=O)(=O)c2cccc([N+](=O)[O-])c2)cc1,i,6.66*,i,i,i
CC1CCN(CCCCOc2ccccc2Br)CC1,i,i,i,i,i
CC(C)(C)NC(=S)NNC(=O)[C@H]1C[C@@H]1c1ccccc1,i,i,i,i,i
COc1ccc(CCNc2oc(COc3ccc(Br)cc3)nc2C#N)cc1OC,i,i,i,-7.52*,i
Nc1c(N(CCC2=CCCCC2)C(=O)C2CC2)c(=O)[nH]c(=O)n1Cc1ccccc1,i,i,i,i,i
N#CCSc1nc2ccccc2c(=O)n1C1CCCCC1,i,i,i,i,i
COc1cccc(C(=O)N/N=C2\SCC(=O)N2Cc2ccc3c(c2)OCO3)c1,i,i,i,i,-5.64*
CCN(CC)CC#CCOC(=O)C(O)(c1ccccc1)C1CCCCC1 (configuration not stated),i,i,i,-7.02*,i
CCCCN(C)C(=O)c1cn(C)c2ccc(S(=O)(=O)N3CCC(C)CC3)cc2c1=O,i,i,i,i,i
SMILES,RGS4 inh,MrgX1 PAM,MrgX1 ag,RGS4 pot,MrgX1 antagonist
COc1ccc(C(=O)C/C(=C\C(=O)c2ccc(C)cc2)c2ccccc2)cc1,i,i,i,-7.12*,-5.56*
CCOc1ccc(C(=O)CCN2CCCCC2)cc1,i,i,i,i,i
COc1ccc(C(=O)N/N=C2/SCC(=O)N2Cc2ccc3c(c2)OCO3)cc1OC,i,i,i,i,i
COc1ccc(C(=O)NCCCCNC(=O)c2ccc(OC)c(OC)c2)cc1OC,i,i,i,i,i
O=C(CSc1nncn1-c1cccnc1)N(c1ccccc1)c1ccccc1,i,i,i,i,i
Cc1c(-n2cc(C(=O)c3cc(F)ccc3O)cc(C#N)c2=O)c(=O)n(-c2ccccc2)n1C,i,6.67*,i,i,i
CCN(CC)c1ccc(/C=N/N2C(C)CCCC2C)c(O)c1 (configuration not stated),i,7.7*,i,i,i
CC1(C)OC(=O)C(=CNc2ccccc2)C(=O)O1,i,i,i,i,-7.31*
CC(=O)c1ccc(NC(=S)NC(NC(=O)c2ccco2)C(Cl)(Cl)Cl)cc1 (configuration not stated),i,7.57*,i,i,i
CCN1CCN(Cc2ccc(NC(=O)c3ccc(C)c(/C=C/c4cnc(Nc5cc(N6CCNCC6)nc(C)n5)cn4)c3)cc2C(F)(F)F)CC1,i,i,27.3*,i,i
CC(C)(O)C#Cc1ccc(CN2CCN(C3CCCCC3)C(CCO)C2)cc1 (configuration not stated),i,i,i,i,i
CCCCNc1c(N)n(CCC)c(=O)[nH]c1=O,i,i,i,i,i
O=C(NC(NC(=S)Nc1ccc(Cl)cc1)C(Cl)(Cl)Cl)c1ccco1 (configuration not stated),i,i,i,i,i
O=C(c1ccco1)N1CCN(C(=O)N2CCCCC2)CC1,i,i,i,i,i
C=C(C)COc1ccc(-c2nc(N)ncc2Oc2ccccc2OC)c(O)c1,nt,i,i,nt,i
Cn1c(=O)c2c(nc(CN3CCc4ccccc4C3)n2Cc2ccc(Cl)cc2)n(C)c1=O,i,i,i,i,i
COc1nc(OC)nc(Oc2ccc([N+](=O)[O-])cc2Cl)n1,i,i,i,i,i
CCCCn1c(SCC(=O)NC2CC(C)(C)NC(C)(C)C2)nc2cc(S(N)(=O)=O)ccc21,i,i,i,i,i

# High-throughput results from PubChem.
